Experimental data from different studies.
Compare with care: the assays were run in different laboratories.
Target: Serine/threonine-protein kinase tousled-like 2 (TLK2, Homo sapiens, UniProt Q86UE8)

Structure (SMILES) | observed | method | tested at | remaining binding [%]
c1cnn2ncc(-c3ccnc(N4CCC45COC5)n3)c2c1 | binding |  | 1 µM | 100
FC(F)(F)Oc1cccc(-c2cnc3ccc(-c4ccncc4)nn23)c1 | binding | competition with immobilised ligand | 5 µM | 93
NS(=O)(=O)c1cc(NC(=O)C2(c3ccccc3Cl)CC2)ccc1Oc1cccc(Cl)c1 | cell-free assay | competition with immobilised ligand | 1 µM | 100
Cc1cnn2ncc(-c3ccnc(N(C)C)n3)c2c1 | binding |  | 1 µM | 100
COc1ncc2cc3ccccc3nc2c1C#N | cell-free assay | competition with immobilised ligand | 5 µM | 100
N[C@H]1CCN(c2nccc(-c3cnn4ncccc34)n2)C1 | binding |  | 1 µM | 100
O=C(N[C@H]1CCCCC/C=C\C2C[C@@]2(C(=O)O)NC(=O)[C@@H]2C[C@@H](Oc3ccncc3)CN2C1=O)OC1CCCC1 (stereo partly drawn) | cell-free assay | competition with immobilised ligand | 1 µM | 100
CN(C)c1nccc(-c2cnn3ncccc23)n1 | binding |  | 1 µM | 100
COc1cnc(Nc2cccc(S(N)(=O)=O)c2)nc1N1CCN(c2ccccc2)C(=O)C1 | binding | competition with immobilised ligand | 1 µM | 100
CNC(=O)Nc1ccc2c(c1)[C@@]1(CC2)OC(=O)N(CC(=O)N(Cc2ccc(F)cc2)[C@@H](C)C(F)(F)F)C1=O | cell-free assay | competition with immobilised ligand | 1 µM | 100
Cc1cnc(Nc2ccc(C(=O)N3CCC(N4CCCC4)CC3)cc2)nc1-c1cc2ccccc2s1 | binding | competition with immobilised ligand | 1 µM | 15
CNC(=O)[C@@H]1CC[C@@H](n2c(-c3ccc4cnccc4c3)nc3ccc(C(=O)NCc4cccc(C(N)=O)c4)cc32)C1 | binding | competition with immobilised ligand | 1 µM | 100
Cc1nc(C2CCN(C(=O)c3ccc(OC(F)(F)F)cc3N)CC2)c2ncc(N3CCN(C)CC3)cc2n1 | cell-free assay | competition with immobilised ligand | 1 µM | 100
C[C@@H](c1ccc(-n2cnc3c(N)ncnc32)cc1)N1CCc2nn(C)c(Cc3ccccc3)c2C1=O | binding | competition with immobilised ligand | 0.1 µM | 99
O=C(c1ccc(Nc2nccc(-c3cc4ccccc4s3)n2)cc1)N1CCC(N2CCCC2)CC1 | binding | competition with immobilised ligand | 1 µM | 15
CN(c1nccc(-c2cnn3ncccc23)n1)C1CC1 | binding |  | 1 µM | 100
O=C(NCCCN1CCOCC1)c1ccc(Nc2nccc(-c3cc4ccccc4s3)n2)cc1 | binding | competition with immobilised ligand | 1 µM | 64
CO[C@@H](C)c1c(Nc2ccc([C@H](N(C)C(=O)C3CCS(=O)(=O)CC3)C(F)(F)F)cc2)cnc2cc(Cl)nn12 | cell-free assay | competition with immobilised ligand | 1 µM | 92
O=C(NCC1CCOCC1)c1n[nH]cc1NC(=O)c1c(F)cccc1F | binding | competition with immobilised ligand | 1 µM | 100
C[C@H]1CCN(c2nccc(-c3cnn4ncccc34)n2)C1 | binding |  | 1 µM | 100
N#CC1(c2ccccn2)CCN(Cc2cc(C(=O)N3CCCC3)c(=O)n3ccccc23)CC1 | cell-free assay | competition with immobilised ligand | 1 µM | 100
